According to ChEMBL document CHEMBL1629649, “Multiple regulatory pathways associated with high-level ciprofloxacin and multidrug resistance in Salmonella enterica serovar enteritidis: involvement of RamA and other global regulators” (2009):
Converted amounts (≈) assume the structure as drawn. Residues, ends and D or L forms follow the SMILES beside them. *: point of attachment. βNA = c1ccc2cc(N*)ccc2c1

Key:
[1] = test system: Salmonella enterica subsp. enterica serovar Enteritidis; test: Inhibition of AcrAB-TolC efflux pump in Salmonella enterica serovar enteritidis isolate 5408 assessed as fold increase in nalidixic acid MIC relative to control
[2] = test system: Salmonella enterica subsp. enterica serovar Enteritidis; test: Inhibition of AcrAB-TolC efflux pump in Salmonella enterica serovar enteritidis isolate 5408-cip assessed as fold increase in nalidixic acid MIC relative to control
[3] = test system: Salmonella enterica subsp. enterica serovar Enteritidis; test: Inhibition of AcrAB-TolC efflux pump in ciprofloxacin-resistant Salmonella enterica serovar enteritidis isolate CUH48 assessed as fold increase in ciprofloxacin MIC relative to control
[4] = test system: Salmonella enterica subsp. enterica serovar Enteritidis; test: Inhibition of AcrAB-TolC efflux pump in Salmonella enterica serovar enteritidis isolate CUH52 assessed as fold increase in ciprofloxacin MIC relative to control
[5] = test system: Salmonella enterica subsp. enterica serovar Enteritidis; test: Inhibition of AcrAB-TolC efflux pump in Salmonella enterica serovar enteritidis isolate NCTC 13349 assessed as fold increase in ciprofloxacin MIC relative to control
[6] = test system: Salmonella enterica subsp. enterica serovar Enteritidis; test: Inhibition of AcrAB-TolC efflux pump in Salmonella enterica serovar enteritidis isolate 54 assessed as fold increase in ciprofloxacin MIC relative to control
[7] = test system: Salmonella enterica subsp. enterica serovar Enteritidis; test: Inhibition of AcrAB-TolC efflux pump in Salmonella enterica serovar enteritidis isolate 58 assessed as fold increase in ciprofloxacin MIC relative to controlphenylalanine-arginine-beta-naphthylamide
[8] = test system: Salmonella enterica subsp. enterica serovar Enteritidis; test: Inhibition of AcrAB-TolC efflux pump in Salmonella enterica serovar enteritidis isolate 51 assessed as fold increase in ciprofloxacin MIC relative to control
[9] = test system: Salmonella enterica subsp. enterica serovar Enteritidis; test: Inhibition of AcrAB-TolC efflux pump in Salmonella enterica serovar enteritidis isolate CUH60 assessed as fold increase in ciprofloxacin MIC relative to control
[10] = test system: Salmonella enterica subsp. enterica serovar Enteritidis; test: Inhibition of AcrAB-TolC efflux pump in Salmonella enterica serovar enteritidis isolate 4931 assessed as fold increase in ciprofloxacin MIC relative to control
[11] = test system: Salmonella enterica subsp. enterica serovar Enteritidis; test: Inhibition of AcrAB-TolC efflux pump in Salmonella enterica serovar enteritidis isolate 104 assessed as fold increase in ciprofloxacin MIC relative to control
[12] = test system: Salmonella enterica subsp. enterica serovar Enteritidis; test: Inhibition of AcrAB-TolC efflux pump in Salmonella enterica serovar enteritidis isolate 104-cip assessed as fold increase in ciprofloxacin MIC relative to control
[13] = test system: Salmonella enterica subsp. enterica serovar Enteritidis; test: Inhibition of AcrAB-TolC efflux pump in Salmonella enterica serovar enteritidis isolate 5408 assessed as fold increase in ciprofloxacin MIC relative to control
[14] = test system: Salmonella enterica subsp. enterica serovar Enteritidis; test: Inhibition of AcrAB-TolC efflux pump in Salmonella enterica serovar enteritidis isolate 5408-cip assessed as fold increase in ciprofloxacin MIC relative to control
[15] = test system: Salmonella enterica subsp. enterica serovar Enteritidis; test: Inhibition of AcrAB-TolC efflux pump in Salmonella enterica serovar enteritidis isolate 104 assessed as fold increase in tetracycline MIC relative to control
[16] = test system: Salmonella enterica subsp. enterica serovar Enteritidis; test: Inhibition of AcrAB-TolC efflux pump in Salmonella enterica serovar enteritidis isolate 104-cip assessed as fold increase in tetracycline MIC relative to control
[17] = test system: Salmonella enterica subsp. enterica serovar Enteritidis; test: Inhibition of AcrAB-TolC efflux pump in Salmonella enterica serovar enteritidis isolate 5408 assessed as fold increase in tetracycline MIC relative to control
[18] = test system: Salmonella enterica subsp. enterica serovar Enteritidis; test: Inhibition of AcrAB-TolC efflux pump in Salmonella enterica serovar enteritidis isolate 5408-cip assessed as fold increase in tetracycline MIC relative to control
[19] = test system: Salmonella enterica subsp. enterica serovar Enteritidis; test: Inhibition of AcrAB-TolC efflux pump in Salmonella enterica serovar enteritidis isolate 104 assessed as fold increase in trimethoprim-sulfamethoxazole MIC relative to control
[20] = test system: Salmonella enterica subsp. enterica serovar Enteritidis; test: Inhibition of AcrAB-TolC efflux pump in Salmonella enterica serovar enteritidis isolate 104-cip assessed as fold increase in trimethoprim-sulfamethoxazole MIC relative to control
[21] = test system: Salmonella enterica subsp. enterica serovar Enteritidis; test: Inhibition of AcrAB-TolC efflux pump in Salmonella enterica serovar enteritidis isolate 5408 assessed as fold increase in trimethoprim-sulfamethoxazole MIC relative to control
[22] = test system: Salmonella enterica subsp. enterica serovar Enteritidis; test: Inhibition of AcrAB-TolC efflux pump in Salmonella enterica serovar enteritidis isolate 5408-cip assessed as fold increase in trimethoprim-sulfamethoxazole MIC relative to control
[23] = test system: Salmonella enterica subsp. enterica serovar Enteritidis; test: Inhibition of AcrAB-TolC efflux pump in Salmonella enterica serovar enteritidis isolate 104 assessed as fold increase in ampicillin MIC relative to control
[24] = test system: Salmonella enterica subsp. enterica serovar Enteritidis; test: Inhibition of AcrAB-TolC efflux pump in Salmonella enterica serovar enteritidis isolate 104-cip assessed as fold increase in ampicillin MIC relative to control
[25] = test system: Salmonella enterica subsp. enterica serovar Enteritidis; test: Inhibition of AcrAB-TolC efflux pump in Salmonella enterica serovar enteritidis isolate 5408-cip assessed as fold increase in ampicillin MIC relative to control
[26] = test system: Salmonella enterica subsp. enterica serovar Enteritidis; test: Inhibition of AcrAB-TolC efflux pump in Salmonella enterica serovar enteritidis isolate 104 assessed as fold increase in chloramphenicol MIC relative to control
[27] = test system: Salmonella enterica subsp. enterica serovar Enteritidis; test: Inhibition of AcrAB-TolC efflux pump in Salmonella enterica serovar enteritidis isolate 5408 assessed as fold increase in ampicillin MIC relative to control
[28] = test system: Salmonella enterica subsp. enterica serovar Enteritidis; test: Inhibition of AcrAB-TolC efflux pump in Salmonella enterica serovar enteritidis isolate 104-cip assessed as fold increase in chloramphenicol MIC relative to control
[29] = test system: Salmonella enterica subsp. enterica serovar Enteritidis; test: Inhibition of AcrAB-TolC efflux pump in Salmonella enterica serovar enteritidis isolate 5408 assessed as fold increase in chloramphenicol MIC relative to control
[30] = test system: Salmonella enterica subsp. enterica serovar Enteritidis; test: Inhibition of AcrAB-TolC efflux pump in Salmonella enterica serovar enteritidis isolate 5408-cip assessed as fold increase in chloramphenicol MIC relative to control
[31] = test system: Salmonella enterica subsp. enterica serovar Enteritidis; test: Inhibition of AcrAB-TolC efflux pump in Salmonella enterica serovar enteritidis isolate 58 assessed as fold increase in nalidixic acid MIC relative to controlphenylalanine-arginine-beta-naphthylamide
[32] = test system: Salmonella enterica subsp. enterica serovar Enteritidis; test: Inhibition of AcrAB-TolC efflux pump in Salmonella enterica serovar enteritidis isolate 51 assessed as fold increase in nalidixic acid MIC relative to control
[33] = test system: Salmonella enterica subsp. enterica serovar Enteritidis; test: Inhibition of AcrAB-TolC efflux pump in Salmonella enterica serovar enteritidis isolate CUH60 assessed as fold increase in nalidixic acid MIC relative to control
[34] = test system: Salmonella enterica subsp. enterica serovar Enteritidis; test: Inhibition of AcrAB-TolC efflux pump in Salmonella enterica serovar enteritidis isolate 4931 assessed as fold increase in nalidixic acid MIC relative to control
[35] = test system: Salmonella enterica subsp. enterica serovar Enteritidis; test: Inhibition of AcrAB-TolC efflux pump in Salmonella enterica serovar enteritidis isolate 104 assessed as fold increase in nalidixic acid MIC relative to control
[36] = test system: Salmonella enterica subsp. enterica serovar Enteritidis; test: Inhibition of AcrAB-TolC efflux pump in Salmonella enterica serovar enteritidis isolate 104-cip assessed as fold increase in nalidixic acid MIC relative to control
[37] = test system: Salmonella enterica subsp. enterica serovar Enteritidis; test: Inhibition of AcrAB-TolC efflux pump in ciprofloxacin-resistant Salmonella enterica serovar enteritidis isolate CUH48 assessed as fold increase in nalidixic acid MIC relative to control
[38] = test system: Salmonella enterica subsp. enterica serovar Enteritidis; test: Inhibition of AcrAB-TolC efflux pump in Salmonella enterica serovar enteritidis isolate CUH52 assessed as fold increase in nalidixic acid MIC relative to control
[39] = test system: Salmonella enterica subsp. enterica serovar Enteritidis; test: Inhibition of AcrAB-TolC efflux pump in Salmonella enterica serovar enteritidis isolate NCTC 13349 assessed as fold increase in nalidixic acid MIC relative to control
[40] = test system: Salmonella enterica subsp. enterica serovar Enteritidis; test: Inhibition of AcrAB-TolC efflux pump in Salmonella enterica serovar enteritidis isolate 54 assessed as fold increase in nalidixic acid MIC relative to control
[41] = test system: Salmonella enteritidis; test: Antimicrobial activity against marA::aph-deficient ciprofloxacin-resistant Salmonella enterica serovar enteritidis isolate 104-cip harboring gyrA D87Y,S83F mutant gene by Etest; type: functional, Salmonella enterica subsp. enterica serovar Enteritidis
In short: (§1)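 Deletions (acrB, marA, soxS or ramA) were moved from SL1344 mutants into the isolates by P22 phage transduction. Transductants were selected on LB agar with 50 µg/ml kanamycin, and insertion of the kanamycin resistance gene was confirmed by PCR. MICs were then determined by Etest.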

[42] = test system: Salmonella enteritidis; test: Antimicrobial activity against acrB::aph-deficient ciprofloxacin-resistant Salmonella enterica serovar enteritidis isolate 5408-cip harboring gyrA D87Y, gyrB E466D, parE V461G mutant gene by Etest; type: functional, Salmonella enterica subsp. enterica serovar Enteritidis; in short: as §1
[43] = test system: Salmonella enteritidis; test: Antimicrobial activity against ramA::aph-deficient ciprofloxacin-resistant Salmonella enterica serovar enteritidis isolate 5408-cip harboring gyrA D87Y, gyrB E466D, parE V461G mutant gene by Etest; type: functional, Salmonella enterica subsp. enterica serovar Enteritidis; in short: as §1
[44] = test system: Salmonella enteritidis; test: Antimicrobial activity against Salmonella enterica serovar enteritidis isolate 104 harboring gyrA D87Y mutant gene by Etest; type: functional, Salmonella enterica subsp. enterica serovar Enteritidis
[45] = test system: Salmonella enteritidis; test: Antimicrobial activity against ciprofloxacin-resistant Salmonella enterica serovar enteritidis isolate 5408-cip harboring gyrA D87Y, gyrB E466D, parE V461G mutant gene by Etest; type: functional, Salmonella enterica subsp. enterica serovar Enteritidis
[46] = test system: Salmonella enteritidis; test: Antimicrobial activity against Salmonella enterica serovar enteritidis isolate 5408 harboring gyrA D87Y mutant gene by Etest; type: functional, Salmonella enterica subsp. enterica serovar Enteritidis
[47] = test system: Salmonella enteritidis; test: Antimicrobial activity against Salmonella enterica serovar enteritidis isolate 104-cip harboring gyrA D87Y,S83F mutant gene by Etest; type: functional, Salmonella enterica subsp. enterica serovar Enteritidis
[48] = test system: Salmonella enteritidis; test: Antimicrobial activity against acrB::aph-deficient ciprofloxacin-resistant Salmonella enterica serovar enteritidis isolate 104-cip harboring gyrA D87Y,S83F mutant gene by Etest; type: functional, Salmonella enterica subsp. enterica serovar Enteritidis; in short: as §1
[49] = test system: Salmonella enteritidis; test: Antimicrobial activity against soxS::aph-deficient ciprofloxacin-resistant Salmonella enterica serovar enteritidis isolate 104-cip harboring gyrA D87Y,S83F mutant gene by Etest; type: functional, Salmonella enterica subsp. enterica serovar Enteritidis; in short: as §1

`N=C(N)NCCC[C@H](NC(=O)[C@@H](N)Cc1ccccc1)C(=O)Nc1ccc2ccccc2c1` (H-Phe-Arg-βNA) was tested, and the Activity [1] was 24 µg/mL, the Activity [2] was 16 µg/mL and the MIC [3] was 0.012 µg/mL. The Activity [4] was 0.008 µg/mL, the Activity [5] was 0.008 µg/mL and the Activity [6] was 0.064 µg/mL. For the same molecule, the Activity [7] was 0.064 µg/mL, the Activity [8] was 0.094 µg/mL and the Activity [9] was 0.094 µg/mL. For the same molecule, the Activity [10] was 0.064 µg/mL, the Activity [11] was 0.094 µg/mL and the Activity [12] was 2 µg/mL. The Activity [13] was 0.094 µg/mL, the Activity [14] was 2 µg/mL and the Activity [15] was 0.19 µg/mL. It also gave an Activity [16] of 3 µg/mL, an Activity [17] of 0.19 µg/mL and an Activity [18] of 0.094 µg/mL. The Activity [19] was 0.023 µg/mL, the Activity [20] was 0.023 µg/mL and the Activity [21] was 0.023 µg/mL. For the same molecule, the Activity [22] was 0.032 µg/mL, the Activity [23] was 0.75 µg/mL and the Activity [24] was 1 µg/mL. It also gave an Activity [25] of 2 µg/mL, an Activity [26] of 0.75 µg/mL and an Activity [27] of 1 µg/mL. For the same molecule, the Activity [28] was 1 µg/mL, the Activity [29] was 0.5 µg/mL and the Activity [30] was 0.38 µg/mL. For the same molecule, the Activity [31] was 24 µg/mL, the Activity [32] was 32 µg/mL and the Activity [33] was 32 µg/mL. For the same molecule, the Activity [34] was 16 µg/mL, the Activity [35] was 24 µg/mL and the Activity [36] was 256 µg/mL. The MIC [37] was 0.5 µg/mL (≈ 1.12 µM), the Activity [38] was 0.75 µg/mL and the Activity [39] was 0.38 µg/mL. It also gave an Activity [40] of 16 µg/mL.

`CN(C)[C@@H]1C(O)=C(C(N)=O)C(=O)[C@@]2(O)C(O)=C3C(=O)c4c(O)cccc4[C@@](C)(O)[C@H]3C[C@@H]12` [TETRACYCLINE] was tested, and the MIC [41] was 1.5 µg/mL (≈ 3.38 µM), the MIC [42] was 0.094 µg/mL (≈ 0.212 µM) and the MIC [43] was 1 µg/mL (≈ 2.25 µM). It also gave an MIC [44] of 1 µg/mL (≈ 2.25 µM), an MIC [45] of 1.5 µg/mL (≈ 3.38 µM) and an MIC [46] of 1 µg/mL (≈ 2.25 µM). It also gave an MIC [47] of 12 µg/mL (≈ 27 µM), an MIC [48] of 0.25 µg/mL (≈ 0.563 µM) and an MIC [49] of 0.75 µg/mL (≈ 1.69 µM).
